Screening data deposited in PubChem by The Scripps Research Institute Molecular Screening Center.
Sampled rows, rich in hits. Any-hit rate of the full collection: about 4.7%.
AHR act: activates the human aryl hydrocarbon receptor; activation, % at 5 µM; P35869; actives 2.5% (n = 320,000); AHR-responsive luciferase reporter cells, luminescence; in the data active = activation above about 47%
MC4R barr agon: activates human MC4R beta-arrestin recruitment. P32245. U2OS MC4R beta-arrestin complementation, luminescence; percent of melanotan II response, DMSO zero. activation, % at 8.9 µM. actives 0.98% (n = 360,000). AID 540308;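 active = activation above a per-plate cutoff, the mean activation of sample wells on that plate plus 3 SD, cut at about 8% in these data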
FXN GAA850 act: increases GAA850 frataxin promoter reporter activity | actives 0.56% (n = 360,000) | HEK293 lucGAA850 FXN promoter luciferase reporter, 24 h; percent of 10 µM SAHA response | AID 540364 | activation, % at 6 µM;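 active = activation above the average of all compounds screened plus 3 SD, cutoff fixed separately per campaign, cut at about 7.5% in these data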
m5-HT2A agonist: mouse HTR2A agonism via beta-arrestin recruitment | P35363 | CHO-K1 mHTR2A beta-arrestin complementation, luminescence; percent of 30 µM serotonin response | activation, % at 7.6 µM | actives 0.66% (n = 360,000) | AID 624169;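 active = activation above a run cutoff, the mean activation of all tested compounds plus 3 SD, cut at about 14% in these data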
Target sequence (P35363 whole entry, looked up): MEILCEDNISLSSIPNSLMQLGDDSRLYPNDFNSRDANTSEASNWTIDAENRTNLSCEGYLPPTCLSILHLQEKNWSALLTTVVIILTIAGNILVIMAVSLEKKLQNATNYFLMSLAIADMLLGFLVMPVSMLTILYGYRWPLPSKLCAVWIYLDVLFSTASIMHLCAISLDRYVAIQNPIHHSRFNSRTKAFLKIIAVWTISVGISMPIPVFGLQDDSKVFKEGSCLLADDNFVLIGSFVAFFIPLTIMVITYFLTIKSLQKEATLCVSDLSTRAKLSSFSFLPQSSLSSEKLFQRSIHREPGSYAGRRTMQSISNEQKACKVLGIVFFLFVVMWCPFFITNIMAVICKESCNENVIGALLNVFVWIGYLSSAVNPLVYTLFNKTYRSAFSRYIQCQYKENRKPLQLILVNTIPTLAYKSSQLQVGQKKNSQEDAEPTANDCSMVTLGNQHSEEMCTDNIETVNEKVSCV
MC4R antagonist: blocks human MC4R cAMP signaling; inhibition, % at 6.5 µM; actives 0.48% (n = 360,000); MC4R-expressing cells, MTII-stimulated cAMP, LANCE TR-FRET; P32245; AID 540295;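 active = inhibition above its plate's cutoff, the mean of tested wells on that plate plus 3 SD, cut at about 29% in these data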
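Material: U2OS-MC4R stable cell line | Reagent: Melanotan II challenge after compound preincubation | Doses: One concentration, 6.5 µM nominal | Incubation: 30-min compound preincubation, 1-h Melanotan II challenge, 1-h detection, room temperature | Signal: TR-FRET cAMP assay | Replicates: One well per compound, no replicates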
A number is an active result; - = inactive; . = no result shown.

SMILES | AHR act | MC4R barr agon | FXN GAA850 act | m5-HT2A agonist | MC4R antagonist
CC(C)CCn1cnc2c([nH]c3cccc(Cl)c32)c1=O | 60 | 9.4 | - | - | -
CCCCON1C(=O)c2cccc3cccc(c23)C1=O | 55.7 | - | - | - | -
Cc1ccc(S(=O)(=O)N2CCC(=O)N(CCOCc3cccc(F)c3)CC2)cc1 | - | 8.4 | - | - | -
O=C(NCc1ccco1)c1cc2nc(-c3ccc4c(c3)OCO4)cc(C(F)(F)F)n2n1 | 63 | - | - | - | -
CC(Sc1nnc(-c2ccc(OC(F)F)cc2)n1N)C(=O)NCC1CCCO1 (centres undefined) | - | - | - | - | -
Cc1onc(-c2c(F)cccc2Cl)c1C(=O)Nc1nc2ccccc2[nH]1 | 48 | - | - | - | -
COc1ccc(-c2ccc(C(=O)Nc3cccc(NS(C)(=O)=O)c3)c3occc23)c(C)c1 | . | - | - | - | -
COc1ccc(Cl)cc1C1=NOC2(CCC2)C(=O)N1Cc1ccc(NC(C)=O)cc1 | . | - | - | - | -
Cc1cnc(NC(=O)c2sc(Nc3ccccc3)nc2N)o1 | 55 | - | - | - | -
COCCCNC(=O)c1nc2ccccc2c(=O)n1NC(=O)Nc1c(Cl)cccc1Cl | - | - | - | - | -
C#Cc1ccc(NC(=O)C2(C)CCN2C(=O)c2cc(C)n(C)n2)cc1 (centres undefined) | . | - | - | - | -
COc1ccc([N+](=O)[O-])cc1C(=O)Nc1ccc(Cc2ccncc2)cc1 | 72 | - | - | - | -
CSC1=NC(C(Cl)(Cl)Cl)N=C(c2ccc(C)cc2)N1 (centres undefined) | 67 | - | - | - | -
C[n+]1c2n(c3ccccc31)N=C(c1ccc(-c3ccccc3)cc1)CS2 | 53 | - | - | - | -
Cc1nn(-c2ccccc2)c2[nH]c(=O)c(CNc3ccc(N4CCOCC4)cc3)cc12 | - | - | - | - | -
CCc1c(C)sc(NC(=S)Nc2cccnc2)c1C(=O)OC | 76 | - | - | - | -
CC(=O)OC1(C)C=Cc2ccccc2C1=NS(=O)(=O)c1ccccc1 (centres undefined) | . | - | - | - | -
COc1ccc(-n2cnc(=S)[nH]c2=S)cc1 | . | - | - | - | -
CCN(CC)c1ccc(NC(=O)CSc2nc3ccccc3c(=O)[nH]2)cc1 | 63 | - | - | - | -
Cc1ccc(CNc2nc(N)c([N+](=O)[O-])c(NCc3ccccc3)n2)cc1 | - | - | - | - | -
CN(C(=O)COC(=O)CCCN1C(=O)c2cccc3cccc(c23)C1=O)C1CCS(=O)(=O)C1 (centres undefined) | - | - | - | - | -
CCCC(=O)Nc1nc2ccc(NC(=O)c3ccccc3F)cc2s1 | 62 | - | - | - | -
Cc1ccc(-n2[nH]c(C)c(C=Nc3ccc4[nH]c(=O)[nH]c4c3)c2=O)cc1C | - | 16.4 | - | - | -
Cn1cc(C(=O)C(=O)N2CCc3ccccc32)c2ccccc21 | 63 | - | - | - | -
Cc1[nH]nc2c1C(c1cccs1)C(C#N)=C(N)O2 (centres undefined) | - | - | - | - | -
SMILES | AHR act | MC4R barr agon | FXN GAA850 act | m5-HT2A agonist | MC4R antagonist
O=C(O)/C=C\C(=O)Nc1ccc(N2CCN(c3ccc(Cl)cc3)CC2)cc1 | - | - | - | - | -
CN1CCCCC1(C)C(=O)NCc1ccc(C(C)(C)C)cc1 (centres undefined) | . | - | - | - | -
O=C1CC(c2ccc(S(=O)(=O)NCc3ccncc3)cc2)CN1 (centres undefined) | 78.0 | - | - | - | -
O=C(NCCNCCO)c1c(O)c2cccc3c2n(c1=O)CCC3 | 58.1 | - | - | - | -
CCOC(=O)C1CCCN(C(=O)CN2C(=O)c3ccccc3S2(=O)=O)C1 (centres undefined) | - | - | - | - | -
COc1cccc(CN(C)S(=O)(=O)c2ccccc2Br)c1 | . | - | - | - | -
Cc1cc(C)cc(NCc2cc(=O)oc3cc(-c4ccccc4)c(O)cc23)c1 | 50 | - | - | - | -
O=C(C[n+]1cn(C(F)F)c2ccccc21)c1ccc(Br)cc1 | - | - | - | - | -
N#C/C(=N\Nc1ccccc1)C(=N)N1CCOCC1 | - | - | - | - | -
CCCN(CC(=O)Nc1ccc(F)c(F)c1F)C(=O)CCc1nc2ccccc2c(=O)[nH]1 | - | - | - | - | -
Cc1cc(NC(=O)c2cc3cccc([N+](=O)[O-])c3[nH]2)ccc1F | 64.8 | - | - | - | -
O=C(/C(=C/c1ccc(Cl)cc1)c1nc2ccccc2[nH]1)c1ccccc1 | - | - | - | - | -
COC(=O)Nc1nc(-c2cc(Cl)ccc2Cl)cs1 | - | 10 | - | - | -
COc1ccc(C(=O)N/C(=C\c2cn(S(=O)(=O)N(C)C)c3ccccc23)C(=O)N2CCCC2)cc1 | . | - | - | - | -
COc1ccc(Cl)cc1Nc1cc(C)nc2nc(C)nn12 | 70.7 | - | - | - | -
C=CCNc1nc(N)c(C(=O)Nc2cc(C)on2)s1 | - | - | - | - | -
CCCOc1ccc(/C=C/C(=O)N2CCN(C(=O)c3ccco3)CC2)cc1OC | . | - | - | - | -
Cc1ccc(C)c(C(=O)Nc2nc3ccccc3[nH]2)c1 | 48 | - | - | - | -
CC(C)c1nnc(NC(=O)c2sc3ccccc3c2Cl)s1 | 71 | - | - | - | -
CC(OC(=O)CNC(=O)c1sc2ccccc2c1Cl)C(=O)NC1(C#N)CCCCC1 (centres undefined) | - | - | - | - | -
c1ccc2c(c1)Nc1cc3ccccc3cc1S2 | 60 | - | - | - | -
O=C(NCc1cccnc1)c1nn2cccnc2c1Cl | - | - | - | - | -
CCn1nc(C)c(/C=N/NC(=S)Nc2ccc(Cl)cc2Cl)c1C | 53 | - | - | - | -
Cc1c(CN2CCN(CC(C)(C)C)C(CCO)C2)[nH]c2ccccc12 (centres undefined) | . | - | - | - | -
CC1(C(=O)NS(=O)(=O)c2ccccc2Cl)CCN1C(=O)CCC1CCCC1 (centres undefined) | . | - | - | - | -
SMILES | AHR act | MC4R barr agon | FXN GAA850 act | m5-HT2A agonist | MC4R antagonist
CC(=O)n1cc([C@@H]2C=C(C(=O)NCc3ccccc3)O[C@H](OCCCCO)C2)c2ccccc21 | 73 | - | - | - | -
O=C(O)C1CCN(S(=O)(=O)c2ccc3[nH]ccc3c2)CC1 | . | - | - | - | -
CN(C)c1ccc(-c2csc(C(C)(O)c3ccccc3)n2)cc1 (centres undefined) | . | - | - | - | -
O=C(NCCc1ccccc1)C1CCCN(c2cnccn2)C1 (centres undefined) | 64 | - | - | - | -
CSc1nnc(C)c(/C=C/Nc2ccc(Cl)cc2)n1 | 49.8 | - | - | - | -
CC(C)CC(N)c1csc(NC(=O)c2cc(C(C)(C)C)nn2Cc2ccccc2)n1 (centres undefined) | . | - | - | - | -
C(=N\n1cnnc1)/c1cccc(OCCOc2ccccc2)c1 | 64.0 | - | - | - | -
O=C(Nc1cccnc1)c1sc(Nc2ccccc2)nc1-c1ccccc1 | - | - | - | - | -
O=C1NC(=O)/C(=C/c2ccccc2Cl)N1 | - | - | - | - | -
CN(C)c1ccc(C2C3CCCc4ccccc4C3=NN2C)cc1 (centres undefined) | 61 | - | - | - | -
CC1(c2nnc(-c3cccc(Cl)c3)o2)CC(c2ccc(F)cc2)=NO1 (centres undefined) | - | - | - | - | -
